From ChEMBL document CHEMBL1671867, “Novel polymyxin derivatives carrying only three positive charges are effective antibacterial agents” (Antimicrob Agents Chemother, 2008)
Converted amounts (≈) assume the structure as drawn.

Key:
Type in all cases: functional
Escherichia coli [1] = experiment: Antibacterial activity against Escherichia coli ATCC 25992 by Etest method
Method in brief: (§1)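 E-strip MIC on Mueller-Hinton agar without added peptide; inoculum per manufacturer, matching CLSI M2-A9.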

Pseudomonas aeruginosa [2] = experiment: (§2) Antibacterial activity against Pseudomonas aeruginosa ATCC 27853by Etest method in presence of […] NAB739
Pseudomonas aeruginosa [3] = experiment: as §2; remark: listed apart in the source
Pseudomonas aeruginosa [4] = experiment: Antibacterial activity against Pseudomonas aeruginosa ATCC 27853by Etest method
Method in brief: (§3)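 MICs of the antibiotic taken from E-strips on Mueller-Hinton agar, run both with and without peptide. […] Inoculum was prepared per the strip manufacturer, matching CLSI M2-A9.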

Acinetobacter baumannii [5] = experiment: Antibacterial activity against Acinetobacter baumannii F264 by Etest method in presence of 1 ug/ml NAB739
Acinetobacter baumannii [6] = experiment: Antibacterial activity against Acinetobacter baumannii F264 by Etest method in presence of 0.5 ug/ml NAB739
Acinetobacter baumannii [7] = experiment: (§4) Antibacterial activity against Acinetobacter baumannii F264 by Etest method in presence of […] NAB739
Acinetobacter baumannii [8] = experiment: Antibacterial activity against Acinetobacter baumannii F264 by Etest method; method in brief: as §1
Acinetobacter baumannii [9] = experiment: as §4; remark: listed apart in the source
Acinetobacter baumannii [10] = experiment: Antibacterial activity against Acinetobacter baumannii ATCC 19606 by Etest method in presence of 1 ug/ml NAB739
Acinetobacter baumannii [11] = experiment: Antibacterial activity against Acinetobacter baumannii ATCC 19606 by Etest method in presence of 0.5 ug/ml NAB739
Acinetobacter baumannii [12] = experiment: (§5) Antibacterial activity against Acinetobacter baumannii ATCC 19606 by Etest method in presence of […] NAB739
Acinetobacter baumannii [13] = experiment: as §5; remark: listed apart in the source
Acinetobacter baumannii [14] = experiment: Antibacterial activity against Acinetobacter baumannii ATCC 19606 by Etest method
Pseudomonas aeruginosa [15] = experiment: Antibacterial activity against Pseudomonas aeruginosa ATCC 27853by Etest method in presence of 0.5 ug/ml NAB739; method in brief: as §3
Pseudomonas aeruginosa [16] = experiment: Antibacterial activity against Pseudomonas aeruginosa ATCC 27853by Etest method in presence of 1 ug/ml NAB739; method in brief: as §3
Pseudomonas aeruginosa [17] = experiment: Antibacterial activity against Pseudomonas aeruginosa ATCC 27853by Etest method in presence of 2 ug/ml NAB739
Escherichia coli [18] = experiment: Antibacterial activity against Escherichia coli ATCC […] by Etest method in presence of 1 ug/ml NAB7061
Escherichia coli [19] = experiment: Antibacterial activity against Escherichia coli ATCC […] by Etest method in presence of 2 ug/ml NAB7062
Escherichia coli [20] = experiment: Antibacterial activity against Escherichia coli ATCC […] by Etest method in presence of 4 ug/ml NAB7064
Escherichia coli [21] = experiment: Antibacterial activity against Escherichia coli IH3080 by Etest method; method in brief: as §1
Escherichia coli [22] = experiment: Antibacterial activity against Escherichia coli IH3080 by Etest method in presence of 1 ug/ml NAB7061
Escherichia coli [23] = experiment: Antibacterial activity against Escherichia coli IH3080 by Etest method in presence of 2 ug/ml NAB7062
Escherichia coli [24] = experiment: Antibacterial activity against Escherichia coli IH3080 by Etest method in presence of 4 ug/ml NAB7064
Escherichia coli [25] = experiment: Antibacterial activity against Escherichia coli IH3080 by Etest method in presence of NAB7061
Klebsiella pneumoniae [26] = experiment: Antibacterial activity against Klebsiella pneumoniae ATCC 13883 by Etest method; method in brief: as §3
Klebsiella pneumoniae [27] = experiment: Antibacterial activity against Klebsiella pneumoniae ATCC 13883 by Etest method in presence of 1 ug/ml NAB7061; method in brief: as §3
Klebsiella pneumoniae [28] = experiment: Antibacterial activity against Klebsiella pneumoniae ATCC 13883 by Etest method in presence of 2 ug/ml NAB7061; method in brief: as §3
Klebsiella pneumoniae [29] = experiment: Antibacterial activity against Klebsiella pneumoniae ATCC 13883 by Etest method in presence of 4 ug/ml NAB7061; method in brief: as §3
Klebsiella pneumoniae [30] = experiment: Antibacterial activity against Klebsiella pneumoniae ATCC 13883 by Etest method in presence of NAB7061; method in brief: as §3
Enterobacter cloacae [31] = experiment: Antibacterial activity against Enterobacter cloacae ATCC 23355 by Etest method; method in brief: as §1
Enterobacter cloacae [32] = experiment: Antibacterial activity against Enterobacter cloacae ATCC 23355 […] by Etest method in presence of 1 ug/ml NAB7061
Enterobacter cloacae [33] = experiment: Antibacterial activity against Enterobacter cloacae ATCC 23355 […] by Etest method in presence of 2 ug/ml NAB7062
Enterobacter cloacae [34] = experiment: Antibacterial activity against Enterobacter cloacae ATCC 23355 […] by Etest method in presence of 4 ug/ml NAB7064
Enterobacter cloacae [35] = experiment: Antibacterial activity against Enterobacter cloacae ATCC 23355 […] by Etest method in presence of NAB7061
Escherichia coli [36] = experiment: Antibacterial activity against Escherichia coli by Etest method in presence of 4 ug/ml NAB7061
Escherichia coli [37] = experiment: Antibacterial activity against Escherichia coli NCTC13353 by Etest method in presence of 4 ug/ml NAB7062
Klebsiella pneumoniae [38] = experiment: Antibacterial activity against Klebsiella pneumoniae CCUG45421 by Etest method in presence of 4 ug/ml NAB7063
Klebsiella pneumoniae [39] = experiment: Antibacterial activity against Klebsiella pneumoniae by Etest method in presence of 4 ug/ml NAB7064
Klebsiella oxytoca [40] = experiment: Antibacterial activity against Klebsiella oxytoca ATCC 13182 by Etest method in presence of 4 ug/ml NAB7065
Klebsiella oxytoca [41] = experiment: Antibacterial activity against Klebsiella oxytoca CCUG51683 by Etest method in presence of 4 ug/ml NAB7066
Enterobacter cloacae [42] = experiment: Antibacterial activity against Enterobacter cloacae CCUG52947 by Etest method in presence of 4 ug/ml NAB7067
Enterobacter cloacae [43] = experiment: Antibacterial activity against Enterobacter cloacae by Etest method in presence of 4 ug/ml NAB7068
Citrobacter freundii = experiment: Antibacterial activity against Citrobacter freundii ATCC 8090 by Etest method in presence of 4 ug/ml NAB7069
Acinetobacter baumannii [44] = experiment: Antibacterial activity against Acinetobacter baumannii ATCC 19606 by Etest method in presence of 4 ug/ml NAB7070
Acinetobacter baumannii [45] = experiment: Antibacterial activity against Acinetobacter baumannii by Etest method in presence of 4 ug/ml NAB7071
Serratia marcescens = experiment: Antibacterial activity against Serratia marcescens ATCC 8100 by Etest method in presence of 4 ug/ml NAB7072
Proteus mirabilis = experiment: Antibacterial activity against Proteus mirabilis ATCC 29906 by Etest method in presence of 4 ug/ml NAB7073
Proteus vulgaris = experiment: Antibacterial activity against Proteus vulgaris ATCC 13315 by Etest method in presence of 4 ug/ml NAB7074
Pseudomonas aeruginosa [46] = experiment: Antibacterial activity against Pseudomonas aeruginosa ATCC 27853 by Etest method in presence of 4 ug/ml NAB7075

In the case of `CC[C@H]1OC(=O)[C@H](C)[C@@H](O[C@H]2C[C@@](C)(OC)[C@@H](O)[C@H](C)O2)[C@H](C)[C@@H](O[C@@H]2O[C@H](C)C[C@H](N(C)C)[C@H]2O)[C@](C)(OC)C[C@@H](C)C(=O)[C@H](C)[C@@H](O)[C@]1(C)O` [CLARITHROMYCIN], the MIC (Escherichia coli [1]) is reported as 16 µg/mL (≈ 21.4 µM), the MIC (Pseudomonas aeruginosa [2]) is reported as 32 µg/mL and the MIC (Pseudomonas aeruginosa [3]) is reported as 32 µg/mL. For the same compound, the MIC (Pseudomonas aeruginosa [4]) was 48 µg/mL (≈ 64.2 µM), the MIC (Acinetobacter baumannii [5]) was 0.125 µg/mL and the MIC (Acinetobacter baumannii [6]) was 0.5 µg/mL. The MIC (Acinetobacter baumannii [7]) was 1.5 µg/mL, the MIC (Acinetobacter baumannii [8]) was 6 µg/mL (≈ 8.02 µM) and the MIC (Acinetobacter baumannii [9]) was 2 µg/mL. For the same compound, the MIC (Acinetobacter baumannii [10]) was 0.094 µg/mL, the MIC (Acinetobacter baumannii [11]) was 0.5 µg/mL and the MIC (Acinetobacter baumannii [12]) was 1 µg/mL. It also gave an MIC (Acinetobacter baumannii [13]) of 1.5 µg/mL, an MIC (Acinetobacter baumannii [14]) of 8 µg/mL (≈ 10.7 µM) and an MIC (Pseudomonas aeruginosa [15]) of 16 µg/mL. It also gave an MIC (Pseudomonas aeruginosa [16]) of 12 µg/mL, an MIC (Pseudomonas aeruginosa [17]) of 3 µg/mL and an MIC (Escherichia coli [18]) of 0.5 µg/mL. The MIC (Escherichia coli [19]) was 0.19 µg/mL, the MIC (Escherichia coli [20]) was 0.094 µg/mL and the MIC (Escherichia coli [21]) was 12 µg/mL (≈ 16 µM). It also gave an MIC (Escherichia coli [22]) of 0.5 µg/mL, an MIC (Escherichia coli [23]) of 0.25 µg/mL and an MIC (Escherichia coli [24]) of 0.047 µg/mL. The MIC (Escherichia coli [25]) was 0.105 µg/mL, the MIC (Klebsiella pneumoniae [26]) was 12 µg/mL (≈ 16 µM) and the MIC (Klebsiella pneumoniae [27]) was 2 µg/mL. It also gave an MIC (Klebsiella pneumoniae [28]) of 1 µg/mL, an MIC (Klebsiella pneumoniae [29]) of 0.19 µg/mL and an MIC (Klebsiella pneumoniae [30]) of no more than 0.141 µg/mL. For the same compound, the MIC (Enterobacter cloacae [31]) was 64 µg/mL (≈ 85.6 µM), the MIC (Enterobacter cloacae [32]) was 32 µg/mL and the MIC (Enterobacter cloacae [33]) was 1.5 µg/mL. For the same compound, the MIC (Enterobacter cloacae [34]) was 0.25 µg/mL, the MIC (Enterobacter cloacae [35]) was 0.273 µg/mL and the MIC (Escherichia coli [36]) was 0.032 µg/mL. It also gave an MIC (Escherichia coli [37]) of 1 µg/mL, an MIC (Klebsiella pneumoniae [38]) of 24 µg/mL and an MIC (Klebsiella pneumoniae [39]) of 0.25 µg/mL. For the same compound, the MIC (Klebsiella oxytoca [40]) was 0.25 µg/mL, the MIC (Klebsiella oxytoca [41]) was 0.19 µg/mL and the MIC (Enterobacter cloacae [42]) was 0.38 µg/mL. The MIC (Enterobacter cloacae [43]) was 0.047 µg/mL, the MIC (Citrobacter freundii) was 0.125 µg/mL and the MIC (Acinetobacter baumannii [44]) was 0.5 µg/mL. For the same compound, the MIC (Acinetobacter baumannii [45]) was 0.25 µg/mL, the MIC (Serratia marcescens) was 96 µg/mL and the MIC (Proteus mirabilis) was 24 µg/mL. It also gave an MIC (Proteus vulgaris) of 24 µg/mL and an MIC (Pseudomonas aeruginosa [46]) of 32 µg/mL.
